The list is not random: actives were taken first. Their share in the collection is about 3.9%.
ANO1 activ – TMEM16A chloride channel activators or potentiators, primary screen, cell-based, HTS. Anoctamin-1 (Mus musculus), Q8BHY3. HEK293 TMEM16A/YFP-H148Q/I152L, iodide quench fluorescence; active compounds read low. B-score at 10 µM. actives 0.3% (n = 340,000);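 active = fluorescence-ratio B-score plate-corrected deviation score at least 3 library SD below zero, with starting fluorescence score within 5 deviations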;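 also: channel opened by trigger with iodide after compound preincubation; score built on the fluorescence ratio of max minus min over baseline; more negative score means more quench and so TMEM16A activation or potentiation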
Target sequence (Q8BHY3 whole entry, looked up): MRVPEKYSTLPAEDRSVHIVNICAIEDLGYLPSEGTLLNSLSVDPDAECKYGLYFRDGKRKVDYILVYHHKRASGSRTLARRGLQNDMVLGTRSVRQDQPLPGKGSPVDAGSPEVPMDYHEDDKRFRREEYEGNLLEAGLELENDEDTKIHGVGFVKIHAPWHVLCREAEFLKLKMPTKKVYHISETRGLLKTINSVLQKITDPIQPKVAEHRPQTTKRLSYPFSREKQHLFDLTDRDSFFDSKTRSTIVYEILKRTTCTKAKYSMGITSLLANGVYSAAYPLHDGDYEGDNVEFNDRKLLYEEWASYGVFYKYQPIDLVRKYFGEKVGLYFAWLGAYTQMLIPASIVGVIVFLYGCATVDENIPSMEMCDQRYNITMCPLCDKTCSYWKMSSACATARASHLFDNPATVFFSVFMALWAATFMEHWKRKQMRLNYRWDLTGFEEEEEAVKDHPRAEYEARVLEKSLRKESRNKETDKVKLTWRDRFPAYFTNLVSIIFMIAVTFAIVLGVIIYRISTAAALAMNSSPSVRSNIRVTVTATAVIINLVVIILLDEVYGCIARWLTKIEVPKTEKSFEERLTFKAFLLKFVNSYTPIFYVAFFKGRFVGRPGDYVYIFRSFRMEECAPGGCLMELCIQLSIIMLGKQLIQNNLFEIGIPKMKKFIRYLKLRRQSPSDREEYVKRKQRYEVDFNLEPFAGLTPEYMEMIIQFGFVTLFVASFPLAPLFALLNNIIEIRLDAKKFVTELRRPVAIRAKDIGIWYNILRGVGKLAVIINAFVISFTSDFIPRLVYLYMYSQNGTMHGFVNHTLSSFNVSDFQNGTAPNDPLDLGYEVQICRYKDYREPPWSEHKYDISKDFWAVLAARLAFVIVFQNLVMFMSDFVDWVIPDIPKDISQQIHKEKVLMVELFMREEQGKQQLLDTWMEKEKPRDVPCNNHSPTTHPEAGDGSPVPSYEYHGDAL
TAAR1 antag – human TAAR1 antagonists, primary screen, Fluo-8 calcium fluorescence, CHO RD-HGA16 cells; Trace amine-associated receptor 1 (Homo sapiens), Q96RJ0; antagonist; inhibition, % at 3 µM; actives 1.5% (n = 360,000); AID 624466, 2012;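 active = inhibition above a per-plate cutoff, the mean inhibition of test compounds on that plate plus 3 SD, cut at about 49% in these data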
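Test system – hTAAR1-expressing CHO RD-HGA16 cells, Gα16-coupled · Reagent – β-PEA at EC80 concentration, post-compound challenge · Compound dosing – 3 µM, single point · Timing – 140 s kinetic read after compound, 140 s after agonist · Detection – Fluo-8 intracellular calcium dye fluorescence, real-time kinetic reads · Control set – DMSO and EC80 PEA controls · Repeats – n of 1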
TAAR1 ag – human TAAR1 agonists, primary screen, Fluo-8 calcium fluorescence, CHO RD-HGA16 cells; vehicle wells 0%, saturating PEA agonist 100%; activation, % at 3 µM; actives 0.99% (n = 360,000); AID 624467, 2012;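 active = activation above the mean activation of all test compounds in the run plus 3 SD, cut at about 38% in these data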
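Test system: RD-HGA16 (CHO) cells co-expressing Gα16 and hTAAR1; dosing: one-point dosing at 3 µM (nominal); timing: 17-24 h seeding, 75 min 37 °C dye, 30 min RT; signal: kinetic Fluo-8 calcium fluorescence; read-out basis: % activation relative to PEA EC100 response; controls: DMSO and PEA EC100; replicates: n 1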
CRFBP-R2 block – antagonists of CRF-BP/CRF-R2 complex, primary screen, cell-based, HEK293, calcium dye fluorescence, uHTS. actives 0.59% (n = 350,000). inhibition, % at 11.8 µM. CRF-induced calcium fluorescence;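 active = inhibition of the ligand-induced calcium signal above about 50% at the single tested concentration, limit read from the data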
TMEM16A inh – TMEM16A chloride channel inhibitors, primary screen, cell-based, HTS | Anoctamin-1 (Mus musculus), Q8BHY3 | HEK293 TMEM16A/YFP iodide influx fluorescence, ionomycin | normalized B-score (activity score, 25-100; higher = stronger inhibition) at 10 µM | actives 1.2% (n = 310,000);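 active = ratio plate-corrected score three or more library SD toward inhibition, starting fluorescence score within five deviations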;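 also: score derived from kinetic fluorescence span divided by baseline fluorescence per well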
CRFR2-BP ag – agonists of CRF-BP/CRF-R2 complex, primary screen, cell-based, HEK293, calcium dye fluorescence, uHTS | activation, % at 13.2 µM | actives 0.46% (n = 350,000) | calcium dye fluorescence (FLIPR); percent of saturating CRF peptide response | AID 588473, 2011;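 active = activation of at least 50%, plus an integration ratio under a set limit after plate pattern correction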
A number is an active result; . = inactive; / = not tested or not shown; ! = not confirmed by another sample.

SMILES	ANO1 activ	TAAR1 antag	TAAR1 ag	CRFBP-R2 block	TMEM16A inh	CRFR2-BP ag
COC(=O)C1=C(N)Oc2cc(C)n(Cc3ccncc3)c(=O)c2C1c1cccnc1 (configuration not stated)	-15	.	.	.	.	.
COc1ccc(CCNC(=O)c2cccc3c2C(=O)N(C2CCCCC2)C3)cc1OC	.	.	.	74.2	.	.
Cc1nc(N)sc1-c1csc(N(C)c2ccc(O)cc2)n1	.	.	.	51	.	.
CC(=O)c1ccc(OCC(=O)NCc2ccc(F)cc2)cc1	.	.	.	.	.	.
CN(C)c1ccc(/C=C2\N=C(c3ccc(Cl)c([N+](=O)[O-])c3)NC2=O)cc1	.	.	.	.	.	62
COc1ccc2c(c1)OC[C@H]1[C@H]2N2C(=O)c3cc(OC)c(OC)cc3NC(=O)[C@@]2(C)[C@H]1c1ccccc1	.	.	.	65.2	.	.
CC(C)(C)c1nc(SCC(=O)Nc2nc3c(s2)CCCC3)c2ccccc2n1	.	.	.	.	.	.
CCOc1ccccc1NC(=O)COC(=O)c1ccc(S(=O)(=O)N2CCCC2)cc1	.	59	.	.	/	.
COc1cc(/C=N\NC(=O)c2ccc(C)nc2)ccc1OC(=O)c1cccc(F)c1	.	.	.	.	.	.
CCN(c1ccccc1)S(=O)(=O)c1cc(NC(=O)CSc2n[nH]c(=O)[nH]c2=O)ccc1Cl	.	.	.	111	.	.
CSc1nc2ccc(NS(=O)(=O)c3c(Cl)cccc3Cl)cc2s1	.	.	.	.	.	.
CN1CCCc2cc3c(C(F)(F)F)cc(=O)oc3nc21	.	.	.	.	.	212
CC(=O)c1ccc(NC(=O)c2cc(C)nc3ccccc23)cc1	.	.	.	.	.	.
O=C(Nc1ccn(Cc2ccc(Cl)cc2)n1)c1ccccc1	.	.	.	.	25	.
COc1ccc(Cl)cc1NC(=O)COC(=O)CNC(=O)c1ccc([N+](=O)[O-])c(C)c1	.	.	.	.	.	.
O=C(COc1cccc(NC(=O)c2cccc([N+](=O)[O-])c2)c1)c1ccc(Br)cc1	.	83.3	.	.	.	.
CCc1nc2ccc(C(=O)Nc3cccc(OCC(=O)N(C)C)c3)cn2c1N(C)Cc1ccc(OC)cc1	/	54.2	.	/	/	/
Cc1ccc(C)c(OCCC(=O)OCC(=O)Nc2ccc(N3CCOCC3)cc2)c1	.	.	.	.	.	.
CSCCC(NC(=O)c1ccccc1Cl)C(=O)Nc1ccc(C)c(S(=O)(=O)N2CCOCC2)c1 (configuration not stated)	.	.	.	.	.	.
O=C(Nc1ccncc1)Nc1ccccn1	.	.	.	.	.	.
Cc1ccc(-c2n[nH]c(Cc3ccccc3)n2)cc1	.	.	.	.	.	.
O=c1c2cc([N+](=O)[O-])ccc2nc(CN2CCN(c3ccccn3)CC2)n1-c1ccccc1F	.	.	.	.	.	.
CCOC(=O)C1CCN(c2ncnc3c2nnn3Cc2ccccc2Cl)CC1	.	.	.	59	.	.
CC(=O)c1sc(NC(=O)C=C(C)C)nc1C	.	.	.	.	.	.
O=C(CCN1CCCCO1)N1CCCC(Nc2ccc(F)cc2)C1 (configuration not stated)	.	.	.	.	.	.
SMILES	ANO1 activ	TAAR1 antag	TAAR1 ag	CRFBP-R2 block	TMEM16A inh	CRFR2-BP ag
C=CCNc1nc2ccccc2nc1NS(=O)(=O)c1ccc(F)cc1	.	.	.	.	.	.
CCCn1c(=N)n(CC(O)COc2ccc(C)cc2)c2ccccc21 (configuration not stated)	.	.	.	51	.	.
CN[C@H]1CC[C@@H](c2ccc(Cl)c(Cl)c2)c2ccccc21	.	51!	52	.	.	.
Cc1ccc(S(=O)(=O)N2[C@@H](c3ccccc3F)C(C(=O)O)=CC[C@H]2c2ccc3c(c2)OCO3)cc1	.	.	.	.	.	.
CC(Oc1ccc(C(C)(C)C)cc1)c1ccnc2nc(/N=C/N(C)C)nn12 (configuration not stated)	.	.	.	.	25	.
O=C(c1cc(C2CC2)nc2ccccc12)N1N=C(C(F)F)CC1(O)C(F)F (configuration not stated)	.	.	.	.	.	.
CCOc1ccc(NC(=O)CCC(=O)NNC(=O)COc2ccc(C)cc2Br)cc1	.	.	.	.	.	.
Cc1ccc(S(=O)(=O)N2CCOCC2)cc1NC(=O)c1cc(-c2ccccn2)nc2ccccc12	.	49.1	.	.	.	.
O=C(Nc1ccc2c(c1)OCO2)c1ccc(Br)c(S(=O)(=O)N2CCCC2)c1	.	.	.	.	.	.
c1ccc2c(c1)CCCN2Cc1nnnn1CC1CCCO1 (configuration not stated)	.	.	.	.	.	.
CC(C)c1nnc(NC(=O)C2c3ccccc3Oc3ccccc32)s1	.	.	42.4	.	.	.
CCOc1ccc(/C=C/C(=O)Nc2ccccc2C(F)(F)F)cc1	.	.	.	.	.	.
O=C(O)c1cccc(-c2ccc(/C=N/Nc3ccc([N+](=O)[O-])cc3)o2)c1	.	57.4	43.9	.	.	165.8
O=C(CSCc1ccccc1Br)NNC(=S)NCc1ccco1	.	.	.	77.2	.	.
CN(C)C(CNc1ncccn1)c1ccccc1 (configuration not stated)	.	.	.	.	.	.
O=C(c1ccco1)N1CCN(Cc2nc3ccc([N+](=O)[O-])cc3c(=O)n2-c2ccccc2F)CC1	.	69	.	.	.	.
CCCC1CC(C#N)N(N(C)C)C1=C(C#N)C#N (configuration not stated)	.	.	.	52	.	.
O=C(CNCc1ccc(Cl)cc1)Nc1ccc(C(=O)N2CCCCC2)cc1	.	.	.	.	.	.
COc1ccc(S(=O)(=O)N2CCOC2CNC(=O)C(=O)NCCc2ccccc2)cc1C (configuration not stated)	.	.	.	139.6	.	.
Cc1csc(SCC(=O)Nc2ccc(Cl)cn2)n1	.	.	.	.	.	.
